Data reported in ChEMBL document CHEMBL5058577, “EUbOPEN Chemogenomics Library 2 (Multiplex)” (2022).

Tested on: Fibroblast
Test: Multiplex assay against human fibroblast
Format: toxicity, cell-based
Method in brief: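 Tubulin, mitochondrial-mass and membrane-permeability phenotypes are per cents of healthy-nucleus cells. Cells were gated by CellPathfinder machine learning into Hoechst high-intensity objects or normal cells, normal cells into healthy, pyknosed or fragmented nuclei, and pyknosed cells into mitotic or apoptotic. Before that, live cells stained at seeding with Hoechst33342, BioTracker Green Microtubule Cytoskeleton Dye, MitoTracker Red and Annexin V Alexa Fluor 680 were imaged on a CQ1 microscope at 37°C and 5% CO2 after compound addition.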

[1] = 12 h, 1 µM, compound concentration 1 uM, replicate 1
[2] = 12 h, 1 µM, compound concentration 1 uM, replicate 2
[3] = 12 h, 10 µM, compound concentration 10 uM, replicate 1
[4] = 12 h, 10 µM, compound concentration 10 uM, replicate 2
[5] = 24 h, 1 µM, compound concentration 1 uM, replicate 1
[6] = 24 h, 1 µM, compound concentration 1 uM, replicate 2
[7] = 24 h, 10 µM, compound concentration 10 uM, replicate 1
[8] = 24 h, 10 µM, compound concentration 10 uM, replicate 2
[9] = 48 h, 1 µM, compound concentration 1 uM, replicate 1
[10] = 48 h, 1 µM, compound concentration 1 uM, replicate 2
[11] = 48 h, 10 µM, compound concentration 10 uM, replicate 1
[12] = 48 h, 10 µM, compound concentration 10 uM, replicate 2

O=C(NCCN1CCC(n2c(=O)[nH]c3cc(Cl)ccc32)CC1)c1ccc(F)cc1 [HALOPEMIDE]
Population Apoptotic (%) [1]: 32% | Population Fragmented Nuclei (%) [1]: 11% | Population Healthy Nuclei (%) [1]: 62% | Population Hoechst High Intensity Objects (%) [1]: 0% | Population Membrane Permeable-Phenotype (%) [1]: 1% | Population Mitochondria Different-Phenotype (%) [1]: 10% | Population Mitotic Cells (%) [1]: 67% | Population Normal (%) [1]: 99% | Population Pyknosed Nuclei (%) [1]: 26% | Population Tubulin-Different-Phenotype (%) [1]: 29% | Total Cell Count [1]: 120 | Population Apoptotic (%) [2]: 44% | Population Fragmented Nuclei (%) [2]: 27% | Population Healthy Nuclei (%) [2]: 43% | Population Hoechst High Intensity Objects (%) [2]: 7% | Population Membrane Permeable-Phenotype (%) [2]: 10% | Population Mitochondria Different-Phenotype (%) [2]: 0% | Population Mitotic Cells (%) [2]: 56% | Population Normal (%) [2]: 92% | Population Pyknosed Nuclei (%) [2]: 29% | Population Tubulin-Different-Phenotype (%) [2]: 56% | Total Cell Count [2]: 92 | Population Apoptotic (%) [3]: 55% | Population Fragmented Nuclei (%) [3]: 15% | Population Healthy Nuclei (%) [3]: 54% | Population Hoechst High Intensity Objects (%) [3]: 3% | Population Membrane Permeable-Phenotype (%) [3]: 0% | Population Mitochondria Different-Phenotype (%) [3]: 17% | Population Mitotic Cells (%) [3]: 44% | Population Normal (%) [3]: 96% | Population Pyknosed Nuclei (%) [3]: 30% | Population Tubulin-Different-Phenotype (%) [3]: 77% | Total Cell Count [3]: 204 | Population Apoptotic (%) [4]: 31% | Population Fragmented Nuclei (%) [4]: 24% | Population Healthy Nuclei (%) [4]: 34% | Population Hoechst High Intensity Objects (%) [4]: 4% | Population Membrane Permeable-Phenotype (%) [4]: 6% | Population Mitochondria Different-Phenotype (%) [4]: 14% | Population Mitotic Cells (%) [4]: 68% | Population Normal (%) [4]: 95% | Population Pyknosed Nuclei (%) [4]: 41% | Population Tubulin-Different-Phenotype (%) [4]: 87% | Total Cell Count [4]: 148 | Population Apoptotic (%) [5]: 58% | Population Fragmented Nuclei (%) [5]: 16% | Population Healthy Nuclei (%) [5]: 69% | Population Hoechst High Intensity Objects (%) [5]: 3% | Population Membrane Permeable-Phenotype (%) [5]: 1% | Population Mitochondria Different-Phenotype (%) [5]: 9% | Population Mitotic Cells (%) [5]: 41% | Population Normal (%) [5]: 96% | Population Pyknosed Nuclei (%) [5]: 13% | Population Tubulin-Different-Phenotype (%) [5]: 38% | Total Cell Count [5]: 128 | Population Apoptotic (%) [6]: 37% | Population Fragmented Nuclei (%) [6]: 32% | Population Healthy Nuclei (%) [6]: 41% | Population Hoechst High Intensity Objects (%) [6]: 10% | Population Membrane Permeable-Phenotype (%) [6]: 5% | Population Mitochondria Different-Phenotype (%) [6]: 8% | Population Mitotic Cells (%) [6]: 62% | Population Normal (%) [6]: 90% | Population Pyknosed Nuclei (%) [6]: 26% | Population Tubulin-Different-Phenotype (%) [6]: 59% | Total Cell Count [6]: 100 | Population Apoptotic (%) [7]: 67% | Population Fragmented Nuclei (%) [7]: 23% | Population Healthy Nuclei (%) [7]: 51% | Population Hoechst High Intensity Objects (%) [7]: 5% | Population Membrane Permeable-Phenotype (%) [7]: 0% | Population Mitochondria Different-Phenotype (%) [7]: 28% | Population Mitotic Cells (%) [7]: 32% | Population Normal (%) [7]: 95% | Population Pyknosed Nuclei (%) [7]: 24% | Population Tubulin-Different-Phenotype (%) [7]: 78% | Total Cell Count [7]: 220 | Population Apoptotic (%) [8]: 41% | Population Fragmented Nuclei (%) [8]: 26% | Population Healthy Nuclei (%) [8]: 38% | Population Hoechst High Intensity Objects (%) [8]: 6% | Population Membrane Permeable-Phenotype (%) [8]: 12% | Population Mitochondria Different-Phenotype (%) [8]: 32% | Population Mitotic Cells (%) [8]: 58% | Population Normal (%) [8]: 93% | Population Pyknosed Nuclei (%) [8]: 35% | Population Tubulin-Different-Phenotype (%) [8]: 94% | Total Cell Count [8]: 140 | Population Apoptotic (%) [9]: 52% | Population Fragmented Nuclei (%) [9]: 14% | Population Healthy Nuclei (%) [9]: 68% | Population Hoechst High Intensity Objects (%) [9]: 3% | Population Membrane Permeable-Phenotype (%) [9]: 4% | Population Mitochondria Different-Phenotype (%) [9]: 7% | Population Mitotic Cells (%) [9]: 47% | Population Normal (%) [9]: 96% | Population Pyknosed Nuclei (%) [9]: 17% | Population Tubulin-Different-Phenotype (%) [9]: 36% | Total Cell Count [9]: 128 | Population Apoptotic (%) [10]: 35% | Population Fragmented Nuclei (%) [10]: 38% | Population Healthy Nuclei (%) [10]: 43% | Population Hoechst High Intensity Objects (%) [10]: 4% | Population Membrane Permeable-Phenotype (%) [10]: 14% | Population Mitochondria Different-Phenotype (%) [10]: 4% | Population Mitotic Cells (%) [10]: 64% | Population Normal (%) [10]: 95% | Population Tubulin-Different-Phenotype (%) [10]: 63% | Total Cell Count [10]: 99 | Population Apoptotic (%) [11]: 80% | Population Fragmented Nuclei (%) [11]: 32% | Population Healthy Nuclei (%) [11]: 50% | Population Hoechst High Intensity Objects (%) [11]: 10% | Population Membrane Permeable-Phenotype (%) [11]: 0% | Population Mitochondria Different-Phenotype (%) [11]: 35% | Population Mitotic Cells (%) [11]: 19% | Population Normal (%) [11]: 89% | Population Pyknosed Nuclei (%) [11]: 17% | Population Tubulin-Different-Phenotype (%) [11]: 77% | Total Cell Count [11]: 229 | Population Apoptotic (%) [12]: 48% | Population Fragmented Nuclei (%) [12]: 35% | Population Healthy Nuclei (%) [12]: 45% | Population Hoechst High Intensity Objects (%) [12]: 5% | Population Membrane Permeable-Phenotype (%) [12]: 10% | Population Mitochondria Different-Phenotype (%) [12]: 15% | Population Mitotic Cells (%) [12]: 52% | Population Normal (%) [12]: 94% | Population Pyknosed Nuclei (%) [12]: 19% | Population Tubulin-Different-Phenotype (%) [12]: 96% | Total Cell Count [12]: 136
